Test results: the EternaBench riboswitch data

System: MS2 coat protein
Assay: apparent Kd, MS2 coat protein; higher = weaker binding; RNA-MaP array; FMN 200 µM where present
How it was run: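 Binding was read on Illumina sequencing-chip clusters where stalled E. coli RNA polymerase had transcribed each design. A titration of SNAP-549-labelled MS2 coat protein began at 0.7 or 1.5 nM and doubled to 3 µM, once without ligand and once with constant ligand, in 100 mM Tris-HCl pH 7.5, 80 mM KCl, 4 mM MgCl2, BSA, DTT, yeast tRNA and Tween-20. The apparent Kd is the median of filtered per-cluster binding-curve fits, based on green signal normalised to red-channel RNA signal and control-cluster median Fmax.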

[1] = designed as: OFF switch for flavin mononucleotide, no ligand
[2] = ligand present: flavin mononucleotide, designed as: OFF switch for flavin mononucleotide
[3] = designed as: ON switch for flavin mononucleotide, no ligand
[4] = ligand present: flavin mononucleotide, designed as: ON switch for flavin mononucleotide

UCGGGUUAUACAGGAUAUGUUUAGGUUUAUUCAUGCAGUUAUUAAUUUAUGACAGAAGGGUAUACAUGAGGAUCACCCAUGUCA
apparent Kd [1]: 0.542 µM | apparent Kd [2]: 0.387 µM

GAGUAGUUGAUAGGAUAUUGAUUGUUAUAGGAUCAAGAAGGAUCUAACAUGAGGAUCACCCAUGUAGGACUAUUCCUGUGUAUC
apparent Kd [3]: 0.0221 µM | apparent Kd [4]: 0.0192 µM

CCAUCGAGUGUGAGGAUAUGCUGGUCCUUGGAUCAGCAGAAGGCACAUGAGGAUCACCCAUGUGGAGACGGUGG
apparent Kd [1]: 0.0601 µM | apparent Kd [2]: 0.286 µM

CGUAUGGACAGAGGAUAUGCCGAUAGGAUCUACUAUCGAAGAAUCCUCACAUGAGGAUCACCCAUGUAGAAGGCUGUCCAUACU
apparent Kd [1]: 0.00815 µM | apparent Kd [2]: 0.0363 µM

AAGUGGUUUAUAUAUAUAGAUAUCAGAAGGCGUGACAUGAGGAUCACCCAUGUGUACUGUCAUGACGAGGAUAUGACUAAUUGU
apparent Kd [1]: 0.024 µM | apparent Kd [2]: 0.0195 µM

UAUUAACACGAAGGAUAUGCUUACAUGAGGAUCACCCAUGUAUGUAUAUUGAUCCAGAGUUUUGAGCAGAAGGUCGUGAGUAAA
apparent Kd [1]: 0.0323 µM | apparent Kd [2]: 0.153 µM

UAUAUAUAGUAAGGAUAUGUAUUUAUUUUAGAAACAGAAGGUACUGACAUGAGGAUCACCCAUGUUUUAGUGUGGGCAUGUAGA
apparent Kd [1]: 0.0963 µM | apparent Kd [2]: 0.152 µM

CGCAAGUAUACAUGAGGAUCACCCAUGUUUGAUAGGGUUUUCAGAAGGUACAAUUAGAGAUAGAGUAAGGAUAUGAAAUUUGCG
apparent Kd [3]: 0.125 µM | apparent Kd [4]: 0.0247 µM

UGUCGGAGCAGAGGAUAUACAUGAGGAUCACCCAUGUAAUAGGAUGAAGCCUGGAAACAGGCAAUGUAGAAGGCUGCUCCGACA
apparent Kd [1]: 0.0579 µM | apparent Kd [2]: 0.67 µM

UAAUAAAACGAUCGGCGAUCCAUACAUGAGGAUCACCCAUGUAGAAGGCACUCUACAAAGUAGAGUGAGGAUAUACGAGAUCGA
apparent Kd [1]: 0.00785 µM | apparent Kd [2]: 0.105 µM

GGUGGACAUGAGGAUCACCCAUGUGAGGAUAUCGGCUAUCUACUCGCUGUCGGUUGCUCGAGAAGGCACAUUGU
apparent Kd [1]: 0.177 µM | apparent Kd [2]: 0.171 µM

UUAUUUUGUCAAGGAUAUGUAUUAUUGAUUUGAAAACAUGAGGAUCACCCAUGUAUAUGGUGGGAACAGAAGGUGAAUGGUGAA
apparent Kd [1]: 0.194 µM | apparent Kd [2]: 0.215 µM

AAGGUGUAAGGAUAUGCUGCUCGUCACUUGCGUGAUGAGUAGCAGAAGGUACAUGAGGAUCACCCAUGUAAAAA
apparent Kd [1]: 0.0279 µM | apparent Kd [2]: 0.0346 µM

GUUGUGUGAGGAUAUGCCUGGCCGUGUGGCCGGAUUGGGUGGCAGAAGGUACAUGAGGAUCACCCAUGUACGGG
apparent Kd [1]: 0.0906 µM | apparent Kd [2]: 0.07 µM

GGAGGACAUGAGGAUCACCCAUGUGGAUGAACGCUAGGAUAUGCGUGCAGGAAGAGUGGAGCAGAAGGAGUGGGAU
apparent Kd [3]: 0.0264 µM | apparent Kd [4]: 0.0193 µM

GGUUAUUGCAAGGAUAUGCUUUUUUUUGAUAUUGCAGAAGGUGCAACAUGAGGAUCACCCAUGUUGGAGGGAUU
apparent Kd [1]: 0.0307 µM | apparent Kd [2]: 0.0918 µM

AAUUAACUCACAGGAUAUAGCAGAGGUCGCGUAAACUUACAGGCGACGAGGCUAGAAGGGUGACCACAUGAGGAUCACCCAUGU
apparent Kd [3]: 0.648 µM | apparent Kd [4]: 0.0988 µM

GCCAGGAUGUGAGGAUAUGCUGAGGAUACUUCAGCAGAAGGCACAUGAGGAUCACCCAUGUACACUUAUCAUAAAUACCCUGGC
apparent Kd [1]: 0.0134 µM | apparent Kd [2]: 0.0163 µM

GGAGCUCCUGACAUGAGGAUCACCCAUGUUCACUUAUUAAAUCAGGAUAUCGUCGCGAAACGCGACGAGAAGGGAUAUGCUCCU
apparent Kd [3]: 0.00755 µM | apparent Kd [4]: 0.00705 µM

UCAUUUCAGUAAGGAUAUUUAUUCAUGACGAUACAUGAGGAUCACCCAUGUAAAGAAGGUACUAAUACAAAUAAUGCAUUGUUC
apparent Kd [1]: 0.0119 µM | apparent Kd [2]: 0.0101 µM

AGCAAAUCAGGAUAUGUACUGGACGACAUGAGGAUCACCCAUGUGAUUCAGUGCGCGAGAACAGAAGGGAUUCGCU
apparent Kd [1]: 0.0175 µM | apparent Kd [2]: 0.0428 µM

GUAGCUAUCGGAGGAUAUUCAUACCGGAAACGGACAUGAGGAUCACCCAUGUGGAGAAAGCCUUGGGAGAAGGCCGAUAGCUAC
apparent Kd [3]: 0.176 µM | apparent Kd [4]: 0.0176 µM

UGAGCUUGAGGAUAUACAUGAGGAUCACCCAUGUUGAGCUUGAGGAUCUUCGAGUUCGGUAGAAGGCGAGUUCG
apparent Kd [1]: 0.016 µM | apparent Kd [2]: 0.033 µM

GAAAAGUAAGGAUAUGCACACAGUGAGGAAACUCACUGUGUGCAGAAGGUACAUGAGGAUCACCCAUGUUUCUC
apparent Kd [1]: 0.0381 µM | apparent Kd [2]: 0.187 µM

AACUAGCUAGGAUAUACAUGAGGAUCACCCAUGUAAAAAAAAAAAAAAAGAUAUAUAUGUAGAAGGAGCUAGUA
apparent Kd [1]: 0.0337 µM | apparent Kd [2]: 0.0449 µM

GGAACUUAGGGAGGAUAUAGGCGACAUGAGGAUCACCCAUGUACGGAGGGCUCUUCCCGUGUUCACUAGAAGGCCCAUGUUACC
apparent Kd [1]: 0.0194 µM | apparent Kd [2]: 0.0751 µM

UGAUCUUGUGUCAGGAUAUGCUGGUCUCCUCUCCAGCAGAAGGGACAUGAGGAUCACCCAUGUUCUCUCUUUUU
apparent Kd [1]: 0.011 µM | apparent Kd [2]: 0.0286 µM

CUAUAUAAUACCUCAUGUACAUGAGGAUCACCCAUGUUAACUUAGGAUAUAUUUAUAUUAAUAGAGUAGAAGGAAGUACUAUUG
apparent Kd [1]: 0.0274 µM | apparent Kd [2]: 0.0212 µM

AAGUACCGGUGAGGAUAUUUUUAAUAGAACUUUAUGAUAUACAUGAGGAUCACCCAUGUUACUUUAAAGAAGGCAUCGGAUAAA
apparent Kd [1]: 0.0183 µM | apparent Kd [2]: 0.0146 µM

ACAUGAGGAUCACCCAUGUAUUACAUGGUUAAGUUUAUUAACAGAAGGCGAAAUUACCACUUUUUCGAGGAUAUGUAUUCUAUU
apparent Kd [1]: 0.0357 µM | apparent Kd [2]: 0.0607 µM

CAGUACUGAGGAUAUACAUGAGGAUCACCCAUGUGUCUAAAGUAGGAUACUACUAUUAGUAGAAGGCAGUACUG
apparent Kd [1]: 0.0121 µM | apparent Kd [2]: 0.0149 µM

UUUGGGAGCACAGGAUAUGGCACCUCGAAGGCGCCAGAAGGGUGAUUCUGUUGGUGGCCACAUGAGGAUCACCCAUGUGCCUCC
apparent Kd [3]: 0.0295 µM | apparent Kd [4]: 0.0369 µM

UGUUACUAGGGAGGAUAUGGGAAGAUACAUGAGGAUCACCCAUGUUUAAGAAUGCCGAGAGGCAACUAGAAGGCCCUAGUACCU
apparent Kd [3]: 0.354 µM | apparent Kd [4]: 0.0231 µM

CCUGCGGACAAAGGAUAUUGCGGUGGCCGGCUCAGUAAAUCUAGCCAACAUGAGGAUCACCCAUGUAAGAAGGUUGCCGUUGGU
apparent Kd [1]: 0.0191 µM | apparent Kd [2]: 0.0351 µM

GGAGAUUACUCAGGAUAUCGCUAGACCUACAUGAGGAUCACCCAUGUGGGUGACGCGGUGGGCUACGAGAAGGGAGAAGUGCCC
apparent Kd [1]: 0.0089 µM | apparent Kd [2]: 0.00853 µM

GUCAGCUCGUGAGGAUAUACAUGUGCUGGAGACAGCACUAAUUAAUUCACAUGAGGAUCACCCAUGUAGAAGGCACGAGCUGAU
apparent Kd [1]: 0.0162 µM | apparent Kd [2]: 0.0196 µM

AACAGUACAGGAUAUACAUGAGGAUCACCCAUGUGAUAUUUAAGUGGCGUACCACAAAGUAGAAGGGUACUGGA
apparent Kd [1]: 0.022 µM | apparent Kd [2]: 0.0856 µM

CGGCAAGUCACAGGAUAUGGUGAUGUACAUGAGGAUCACCCAUGUCCGUCUUCUCUCACAAGAUGCCAGAAGGGUGACUUCCAG
apparent Kd [3]: 0.946 µM | apparent Kd [4]: 0.14 µM

GCUAGUAUUGCAGGAUAUUGUAAAUUAUUAUUUCAAGAAGGGCAUUACAUGAGGAUCACCCAUGUCAUCCUUUGGAAUACUAGC
apparent Kd [1]: 0.00619 µM | apparent Kd [2]: 0.00651 µM

AAUCCACAUGAGGAUCACCCAUGUCAGGAUAUCGUGUCGCGGGUUUCGGUCCGUGAUGCGAGAAGGGACGGCUG
apparent Kd [1]: 0.0319 µM | apparent Kd [2]: 0.0531 µM

CACCGACCCUAUGUGUUCUAGACAUGAGGAUCACCCAUGUAUAGAAGGGUCUUCGCGAAACGCAGACAGGAUAUGUACAGGAGU
apparent Kd [1]: 0.00658 µM | apparent Kd [2]: 0.00989 µM

CAUUGCGGAGGAUAUAGGCCGUAAUACAUGAGGAUCACCCAUGUGCCGCUGUAUAAUUCCCUAGAAGGUUGCCAUC
apparent Kd [1]: 0.0154 µM | apparent Kd [2]: 0.0157 µM

AUUUUUUAUGUAGGAUAUGCUUGUGGUAAGAUAGCAGAAGGACAUGAGGAUCACCCAUGUUAAUGAUAGAGAUUUUAUGUUGGU
apparent Kd [1]: 0.0388 µM | apparent Kd [2]: 0.0588 µM

CCAUCGAGUGUGAGGAUAUGCUGGUCCUUGGAUCAGCAGAAGGCACAUGAGGAUCACCCAUGUGGAUACGGUGG
apparent Kd [1]: 0.031 µM | apparent Kd [2]: 0.235 µM

CAGUAAUUCGAAGGAUAUGGUUACAUGAGGAUCACCCAUGUAUUUUUUGUGAUCUUAAAAUUGAUCCAGAAGGUCGAAUUACUG
apparent Kd [1]: 0.177 µM | apparent Kd [2]: 0.373 µM

CGUUAUAACGAGAAGGCUGUCUGCAGUCCAGACGGAGGAUAUCGAGAAGACAUGAGGAUCACCCAUGUACGCUGGUGUCUUCAU
apparent Kd [1]: 0.0255 µM | apparent Kd [2]: 0.189 µM

CGCUGCCACGCAGGAUAUGCAUUGGAUUACAAUGCAGAAGGGCGAUUACAUGAGGAUCACCCAUGUGUCGGCAGUGAAGAAGAG
apparent Kd [3]: 0.657 µM | apparent Kd [4]: 0.0449 µM

UGUUGUAUUACAGGAUAUCUAUAAUUUUUAUUUAGAGAAGGGUAUUCACAUGAGGAUCACCCAUGUAUAUACGAGGAAGUUGUG
apparent Kd [3]: 0.0435 µM | apparent Kd [4]: 0.0458 µM

GGUGCGUGUGUGAGGAUAUGCUGGUCCUUGGCUCGGCAGAAGGCACAUGAGGAUCACCCAUGUGGUGUCGUGCC
apparent Kd [1]: 0.0228 µM | apparent Kd [2]: 0.0498 µM

GUCUUACAUGAGGAUCACCCAUGUGAGGAUAUCCCGGGCCCGGGCUUGCCCGGGCCCGGGAGAAGGCACAUGUU
apparent Kd [1]: 0.0322 µM | apparent Kd [2]: 0.0994 µM

UUCAGCUCGUCAGGAUAUACGUCACUGCUUCGGCAGUGUGGUAAGAUCACAUGAGGAUCACCCAUGUAGAAGGGACGAGCUGAU
apparent Kd [1]: 0.0119 µM | apparent Kd [2]: 0.274 µM

AUCAGCUCGUCAGGAUAUACGUCACUGCGUCAGCAGUGUGGUAAGAUCACAUGAGGAUCACCCAUGUAGAAGGGAUGAGCUGAU
apparent Kd [1]: 0.0133 µM | apparent Kd [2]: 0.288 µM

CCAGCGCGUGUGAGGAUAUGCUGGUCCUUGGAUCAGCAGAAGGCACAUGAGGAUCACCCAUGUGAGUGCGUUGG
apparent Kd [1]: 0.0157 µM | apparent Kd [2]: 0.0472 µM

CCUCAACAGUAGGAUAUCAUAAAACUAUUGUGAUGAGAAGGACUGACAUGAGGAUCACCCAUGUUAACGUGAUA
apparent Kd [1]: 0.0196 µM | apparent Kd [2]: 0.0305 µM

AUAAUGUGAGGAUAUAUGUAUCACGGUGAUACACCGUGAUGAUAGAAGGUACAUGAGGAUCACCCAUGUAGGGC
apparent Kd [1]: 0.0366 µM | apparent Kd [2]: 0.0727 µM
